Columns and labels:
[1] = biological target: T1, Broad substrate specificity ATP-binding cassette transporter ABCG2 (Homo sapiens, UniProt Q9UNQ0); assay: Inhibition of human ABCG2 transfected in Sf9 insect cells assessed as inhibition of basal ATPase activity in absence of substrate drug after 30 mins by colorimetry; details: sf9, 0.5 h
T1 sequence (Q9UNQ0 whole entry): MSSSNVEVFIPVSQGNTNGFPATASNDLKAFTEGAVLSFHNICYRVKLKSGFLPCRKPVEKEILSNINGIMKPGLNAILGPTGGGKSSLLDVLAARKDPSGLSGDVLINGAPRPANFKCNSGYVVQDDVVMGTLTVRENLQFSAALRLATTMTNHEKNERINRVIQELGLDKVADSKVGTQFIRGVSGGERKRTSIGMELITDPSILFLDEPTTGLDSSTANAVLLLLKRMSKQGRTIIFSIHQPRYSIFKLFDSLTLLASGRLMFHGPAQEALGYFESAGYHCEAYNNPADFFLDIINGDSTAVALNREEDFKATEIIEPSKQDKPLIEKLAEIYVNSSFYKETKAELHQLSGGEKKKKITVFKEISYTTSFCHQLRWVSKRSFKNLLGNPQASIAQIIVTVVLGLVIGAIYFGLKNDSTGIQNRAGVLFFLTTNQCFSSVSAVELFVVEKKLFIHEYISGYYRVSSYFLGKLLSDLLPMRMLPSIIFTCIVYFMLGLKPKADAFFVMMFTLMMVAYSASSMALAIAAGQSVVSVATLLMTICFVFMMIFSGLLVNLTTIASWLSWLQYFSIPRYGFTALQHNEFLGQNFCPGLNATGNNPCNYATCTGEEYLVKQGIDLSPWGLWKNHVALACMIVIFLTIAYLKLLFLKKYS
How it was run: (§1)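 Cholesterol-loaded membranes from Sf9 cells overexpressing human ABCG2 (0.5 mg/mL; 10 μg/sample) in 50 mM Tris-HCl, 50 mM NaCl, pH 8.0, with or without 0.33 mM orthovanadate, no transport substrate; started with 3.9 mM ATP-Mg, 30 min at 37 °C; stopped with SDS; phosphate released read with molybdate/ascorbic acid at 880 nm; vanadate-sensitive basal activity taken as 100%.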

PANC-1 = assay: Selectivity ratio of EC50 for human PANC1 cells overexpressing ABCG2 to EC50 for human H460 cells overexpressing ABCG2; assay type: functional
[2] = tested on: ATP-binding cassette sub-family G member 2 (Homo sapiens); assay: Inhibition of ABCG2-mediated mitoxantrone efflux in mitoxantrone-selected human PANC1 cells overexpressing ABCG2; details: PANC-1
HEK293 = assay: Cytotoxicity against HEK293 cells overexpressing ABCG2 at 0.1 uM after 72 hrs by MTT assay; assay type: ADME, cell-based; details: human, hek293, 72 h
How it was run: (§2)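 HEK293-ABCG2 and vector-control HEK293-pcDNA3.1 cells were seeded at 1 × 10⁴/well and grown 24 h, then exposed 72 h to mitoxantrone (0–25 nM). ABCG2 cells were also given bis-chalcone at 0.1 or 0.5 μM. MTT was added for 4 h, formazan dissolved in DMSO/ethanol (1:1) and read at 570 nm. IC50 = mitoxantrone concentration giving 50% survival.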

ABCG2 = biological target: T2, ABCG2 (Homo sapiens, UniProt Q9UNQ0); assay: Inhibition of ABCG2 (unknown origin) transfected in HEK293 cells assessed as inhibition of mitoxantrone efflux at 5 uM after 30 mins by flow cytometry relative to control; assay type: cell-based; details: HEK293 cells transfected with ABCG2, probe mitoxantrone
T2 sequence (Q9UNQ0 whole entry): T1 sequence (Q9UNQ0 whole entry)
How it was run: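 HEK293-ABCG2 cells (1.5 × 10⁵/well, grown 48 h) exposed to 5 μM mitoxantrone for 30 min at 37 °C with compound (increasing concentrations up to 10 μM); washed, trypsinized, FL4 flow cytometry, ≥10 000 events.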

[3] = biological target: T1, Broad substrate specificity ATP-binding cassette transporter ABCG2; assay: Inhibition of ABCG2 (unknown origin)-mediated mitoxantrone efflux transfected in HEK293 cells assessed as potentiation of mitoxantrone-induced cytotoxicity at 0.1 uM after 72 hrs by MTT assay; assay type: cell-based; details: hek293, 72 h; how it was run: as §2
[4] = biological target: T1, Broad substrate specificity ATP-binding cassette transporter ABCG2; assay: Inhibition of ABCG2 (unknown origin) transfected in HEK293 cells assessed as inhibition of mitoxantrone efflux at 5 uM after 30 mins in presence of 0.1 uM chromone 1 by flow cytometry; assay type: cell-based
[5] = biological target: T1, Broad substrate specificity ATP-binding cassette transporter ABCG2; assay: Inhibition of ABCG2 (unknown origin) transfected in HEK293 cells assessed as inhibition of mitoxantrone efflux at 5 uM after 30 mins in presence of 0.02 uM Ko143 by flow cytometry; assay type: cell-based
[6] = Selectivity ratio of EC50 for human H23 cells overexpressing ABCG2 to EC50 for human H460 cells overexpressing ABCG2; assay type: functional
ABCG2 ATPase = biological target: T3, ABCG2 ATPase (Homo sapiens, UniProt Q9UNQ0); assay: Activation of human ABCG2 transfected in Sf9 insect cells assessed as stimulation of basal ATPase activity in absence of substrate drug after 30 mins by colorimetry; details: Sf9 insect cells transfected with human ABCG2, read-out: FC; how it was run: as §1
T3 sequence (Q9UNQ0 whole entry): T1 sequence (Q9UNQ0 whole entry)

[7] = biological target: Multidrug resistance-associated protein 1 (Homo sapiens, UniProt P33527); assay: Inhibition of ABCC1 (unknown origin) transfected in HEK293 cells assessed as inhibition of calcein-AM efflux up to 10 uM after 30 mins by flow cytometry relative to control; assay type: cell-based; details: hek293, 0.5 h
Sequence of Multidrug resistance-associated protein 1 (P33527 whole entry): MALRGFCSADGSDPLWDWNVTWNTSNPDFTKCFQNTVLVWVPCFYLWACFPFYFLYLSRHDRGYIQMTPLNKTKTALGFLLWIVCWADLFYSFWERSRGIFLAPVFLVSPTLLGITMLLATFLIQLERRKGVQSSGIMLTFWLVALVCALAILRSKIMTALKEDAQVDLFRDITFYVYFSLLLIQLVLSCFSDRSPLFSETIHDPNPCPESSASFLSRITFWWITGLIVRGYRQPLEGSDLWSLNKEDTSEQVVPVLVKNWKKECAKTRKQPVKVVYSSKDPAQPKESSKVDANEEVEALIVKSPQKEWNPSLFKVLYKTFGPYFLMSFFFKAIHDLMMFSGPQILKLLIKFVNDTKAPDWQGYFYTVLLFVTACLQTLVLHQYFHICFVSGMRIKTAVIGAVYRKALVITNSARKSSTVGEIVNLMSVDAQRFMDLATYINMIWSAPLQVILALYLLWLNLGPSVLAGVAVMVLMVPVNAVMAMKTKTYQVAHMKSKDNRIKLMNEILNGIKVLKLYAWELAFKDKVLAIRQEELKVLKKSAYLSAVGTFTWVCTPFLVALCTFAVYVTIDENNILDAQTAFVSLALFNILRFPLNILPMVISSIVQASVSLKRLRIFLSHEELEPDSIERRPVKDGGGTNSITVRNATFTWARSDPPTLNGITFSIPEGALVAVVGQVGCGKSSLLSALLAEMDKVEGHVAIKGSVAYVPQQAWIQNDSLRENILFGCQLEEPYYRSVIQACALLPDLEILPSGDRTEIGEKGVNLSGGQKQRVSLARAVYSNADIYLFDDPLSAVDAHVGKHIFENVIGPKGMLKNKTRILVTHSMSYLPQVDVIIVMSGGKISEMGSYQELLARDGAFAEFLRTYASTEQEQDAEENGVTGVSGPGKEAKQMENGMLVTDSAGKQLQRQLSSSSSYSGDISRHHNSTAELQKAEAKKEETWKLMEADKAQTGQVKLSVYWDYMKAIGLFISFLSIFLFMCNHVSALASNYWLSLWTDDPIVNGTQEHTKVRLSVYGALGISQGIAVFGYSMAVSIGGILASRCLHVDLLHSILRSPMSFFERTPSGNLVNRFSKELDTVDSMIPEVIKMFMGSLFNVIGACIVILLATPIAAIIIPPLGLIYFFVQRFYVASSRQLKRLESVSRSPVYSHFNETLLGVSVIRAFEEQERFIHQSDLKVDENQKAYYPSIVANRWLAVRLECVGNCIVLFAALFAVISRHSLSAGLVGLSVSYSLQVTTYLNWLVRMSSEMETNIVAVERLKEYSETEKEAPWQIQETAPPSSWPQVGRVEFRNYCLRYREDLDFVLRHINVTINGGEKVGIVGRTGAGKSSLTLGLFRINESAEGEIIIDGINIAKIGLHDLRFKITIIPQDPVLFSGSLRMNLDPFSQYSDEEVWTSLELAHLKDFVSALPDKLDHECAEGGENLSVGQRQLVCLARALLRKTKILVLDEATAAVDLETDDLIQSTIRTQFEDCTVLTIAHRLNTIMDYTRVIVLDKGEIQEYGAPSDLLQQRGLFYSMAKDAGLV
How it was run: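 HEK293-ABCC1 cells (2 × 10⁵/well, kept in 200 μg/mL hygromycin B) were exposed to 0.2 μM calcein-AM for 30 min at 37 °C with bis-chalcone at 1 or 10 μM. Calcein was read by FL1 flow cytometry, ≥10 000 events. Inhibition was expressed relative to HEK293/pcDNA5 cells, whose maximal accumulation equals complete inhibition.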

[8] = biological target: T1, Broad substrate specificity ATP-binding cassette transporter ABCG2; assay: Inhibition of human ABCG2 ATPase activity transfected in Sf9 insect cells using quercetin as substrate after 30 mins by colorimetry relative to control
How it was run: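 Vanadate-sensitive ATPase of cholesterol-loaded human ABCG2 Sf9 membranes (0.5 mg/mL; 10 μg/sample), 50 mM Tris-HCl/50 mM NaCl pH 8.0, with 2 μM quercetin. ATP-Mg 3.9 mM, 30 min, 37 °C. Phosphate measured colorimetrically at 880 nm. Coupled activity = total minus basal, taken as 100%. IC50 is the concentration giving 50% inhibition.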

[9] = biological target: ATP-dependent translocase ABCB1 (Homo sapiens, UniProt P08183); assay: Inhibition of ABCB1 (unknown origin) transfected in mouse NIH/3T3 cells assessed as inhibition of mitoxantrone efflux up to 10 uM after 30 mins by flow cytometry relative to control; assay type: cell-based; details: nih/3t3, 0.5 h
Sequence of ATP-dependent translocase ABCB1 (P08183 whole entry): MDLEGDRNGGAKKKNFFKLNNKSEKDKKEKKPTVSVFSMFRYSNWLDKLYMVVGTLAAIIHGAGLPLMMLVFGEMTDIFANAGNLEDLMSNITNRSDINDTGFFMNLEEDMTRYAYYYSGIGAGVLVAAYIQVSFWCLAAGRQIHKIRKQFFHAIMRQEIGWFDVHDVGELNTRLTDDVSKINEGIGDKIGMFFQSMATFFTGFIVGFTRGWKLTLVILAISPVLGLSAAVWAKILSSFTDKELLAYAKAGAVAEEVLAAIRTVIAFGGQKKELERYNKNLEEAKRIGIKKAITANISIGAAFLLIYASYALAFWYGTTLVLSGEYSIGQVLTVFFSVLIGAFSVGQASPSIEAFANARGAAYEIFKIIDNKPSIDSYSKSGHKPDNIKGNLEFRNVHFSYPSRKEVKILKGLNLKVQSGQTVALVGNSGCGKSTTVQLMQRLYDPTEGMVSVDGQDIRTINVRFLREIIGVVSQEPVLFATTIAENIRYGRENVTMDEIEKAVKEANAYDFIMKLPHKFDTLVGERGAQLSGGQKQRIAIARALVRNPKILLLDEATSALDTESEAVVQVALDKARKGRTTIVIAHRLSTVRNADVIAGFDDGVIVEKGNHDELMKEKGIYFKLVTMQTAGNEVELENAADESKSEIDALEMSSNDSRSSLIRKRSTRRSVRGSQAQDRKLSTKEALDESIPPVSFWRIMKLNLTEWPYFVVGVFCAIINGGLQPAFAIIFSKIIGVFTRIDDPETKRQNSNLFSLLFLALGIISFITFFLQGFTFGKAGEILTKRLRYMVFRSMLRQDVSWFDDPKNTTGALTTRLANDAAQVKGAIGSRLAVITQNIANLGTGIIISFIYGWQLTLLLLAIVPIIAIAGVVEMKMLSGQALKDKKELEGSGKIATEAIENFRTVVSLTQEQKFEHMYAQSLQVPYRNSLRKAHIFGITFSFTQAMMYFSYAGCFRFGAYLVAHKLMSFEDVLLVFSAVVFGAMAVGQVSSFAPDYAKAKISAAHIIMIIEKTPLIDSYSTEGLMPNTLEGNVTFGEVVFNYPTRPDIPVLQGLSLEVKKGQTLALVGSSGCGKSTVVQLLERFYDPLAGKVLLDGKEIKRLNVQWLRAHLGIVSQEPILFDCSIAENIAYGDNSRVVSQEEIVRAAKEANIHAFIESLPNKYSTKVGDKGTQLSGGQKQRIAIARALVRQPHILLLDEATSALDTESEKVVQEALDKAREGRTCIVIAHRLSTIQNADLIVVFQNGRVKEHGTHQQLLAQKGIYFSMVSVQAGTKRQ
How it was run: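 NIH-3T3-ABCB1 cells (1.5 × 10⁵/well, 48 h, kept in 60 ng/mL colchicine) were given 5 μM mitoxantrone for 30 min at 37 °C with bis-chalcone at 1 or 10 μM. Fluorescence was read by FL4 flow cytometry, ≥10 000 events. Inhibition was expressed relative to parental NIH-3T3 cells, whose maximal accumulation was taken as complete inhibition.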

[10] = biological target: T1, Broad substrate specificity ATP-binding cassette transporter ABCG2; assay: Inhibition of ABCG2 (unknown origin) transfected in HEK293 cells assessed as inhibition of mitoxantrone efflux after 30 mins by flow cytometry relative to control; assay type: cell-based

For `COc1cccc(OC)c1/C=C/C(=O)c1ccc(C(=O)/C=C/c2c(OC)cccc2OC)cc1`, the “inhibition (INH)” value [1] was “Not Active”, the “Ratio EC50” value (PANC-1) was 3 and the EC50 [2] was 210 nM. The Activity (HEK293) was “Non-toxic”, the inhibition at 0.5 h, 5 µM (ABCG2) was 108% and the “inhibition (INH)” value [3] was “Active”. The EC50 [4] was 15 nM, the EC50 [5] was 126 nM and the “Ratio EC50” value [6] was 3. The fold induction at 0.5 h (ABCG2 ATPase) was 1.6, the “inhibition (INH)” value [7] was “Not Active” and the IC50 [8] was 190 nM. The “inhibition (INH)” value [9] was “Not Active” and the EC50 [10] was 200 nM.
